Reference: ChEMBL document CHEMBL1212940, “Polyacetylenes from the roots of Polyalthia debilis” (2010)
Values after ≈ are worked out from the molar mass of the structure shown. Active and inactive are the calls of the source. The calls are words filed in the database; no cut-off is given here.

What was measured:
[1] = system: Plasmodium falciparum; assay: Antimalarial activity against Plasmodium falciparum; format: functional, organism-based
[2] = system: Candida albicans; assay: Antifungal activity against Candida albicans; format: functional, organism-based
[3] = system: BC1; assay: Cytotoxicity against human BC1 cells; format: functional, cell-based
[4] = system: NCI-H187; assay: Cytotoxicity against human NCI-H187 cells; format: functional, cell-based
[5] = system: KB; assay: Cytotoxicity against human KB cells; format: functional, cell-based
[6] = system: Mycobacterium tuberculosis; assay: Antimycobacterial activity against Mycobacterium tuberculosis H37Ra by microplate alamar blue assay; format: functional
Procedure, shortened: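 Whole-cell microplate Alamar Blue test of M. tuberculosis H37Ra, read out as MIC in µg/mL. Isoniazid and kanamycin sulfate served as reference drugs.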

SMILES	Activity [1]	Activity [2]	Activity [3]	Activity [4]	Activity [5]	MIC [6] [µg/mL]
C=CCCCCCCC#CCCCC[C@@H]1C[C@@H](CO)OC1=O	inactive	inactive	inactive	inactive	inactive	
C=CCCCCCCC#CCCCCCCCCCC[C@@H]1C[C@@H](CO)OC1=O	inactive	inactive	inactive	inactive	inactive	
CCCC/C=C\C#CC#CCCCCCCCCCCCC[C@H]1C[C@@H](CO)OC1=O	inactive	inactive	inactive	inactive	inactive	
C=CCC/C=C/C#CC#CCCCCCCCCCC[C@H]1C[C@@H](CO)OC1=O [DEBILISONE E]	inactive	inactive	inactive	inactive	inactive	25 (≈ 65 µM)
CCCCC[C@H](O)C#CC#CCCCCCCCCCC[C@H]1C[C@@H](CO)OC1=O [DEBILISONE B]	inactive	inactive	inactive	inactive	inactive	25 (≈ 61.8 µM)
C=CCC/C=C\C#CC#CCCCCCCCCCC[C@H]1C[C@@H](CO)OC1=O	inactive	inactive	inactive	inactive	inactive	
CCCCCCC#CC#CCCCCCCCCCC[C@H]1C[C@@H](CO)OC1=O	inactive	inactive	inactive	inactive	inactive	
CCCC/C=C/C#CC#CCCCCCCCCCC[C@H]1C[C@@H](CO)OC1=O [DEBILISONE C]	inactive	inactive	inactive	inactive	inactive	12.5 (≈ 32.3 µM)
